Laboratory results reported in ChEMBL document CHEMBL1134050, “Phenyl benzenesulfonamides are novel and selective 5-HT6 antagonists: identification of N-(2,5-dibromo-3-fluorophenyl)-4-methoxy-3-piperazin-1-ylbenzenesulfonamide (SB-357134)” (Bioorg Med Chem Lett, 2001).
pKi: −log10 of the molar value.

Assays:
[1] = target: 5-hydroxytryptamine receptor 6 (Homo sapiens, UniProt P50406); test: Binding affinity against human 5-hydroxytryptamine 6 receptor
[2] = Plasma Clearance measured at steady-state following iv infusion at 0.6 mg/kg/h in rats; type: ADME, organism-based; parameters: route intravenous; details: rat, 0.6 mg/kg/h infusion
Rattus norvegicus = organism: Rattus norvegicus; test: Blood: Brain distribution ratio is determined in rat; type: ADME, organism-based
In short: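 Rats received iv infusion for 8 h, and the brain:blood ratio was taken at steady state.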

Sequence of 5-hydroxytryptamine receptor 6 (P50406 whole entry, the tested form may be a part): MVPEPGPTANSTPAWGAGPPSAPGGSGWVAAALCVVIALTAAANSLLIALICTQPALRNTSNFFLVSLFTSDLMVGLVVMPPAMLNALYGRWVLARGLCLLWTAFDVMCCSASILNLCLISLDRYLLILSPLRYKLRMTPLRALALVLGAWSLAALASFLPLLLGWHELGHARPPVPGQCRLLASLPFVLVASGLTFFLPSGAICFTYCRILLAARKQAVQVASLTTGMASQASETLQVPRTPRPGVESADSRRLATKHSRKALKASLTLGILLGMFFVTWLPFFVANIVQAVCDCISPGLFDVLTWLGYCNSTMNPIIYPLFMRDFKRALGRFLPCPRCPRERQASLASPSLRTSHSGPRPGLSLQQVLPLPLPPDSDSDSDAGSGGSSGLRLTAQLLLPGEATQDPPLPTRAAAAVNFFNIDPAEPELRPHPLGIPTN

Row | Structure (SMILES) | pKi [1] | clearance [2] | Distribution ratio (Rattus norvegicus)
1 | COc1ccc(S(=O)(=O)N2c3ccccc3CC2(C)C)cc1N1CCNCC1 | 9.10 | – | –
2 | COc1ccc(S(=O)(=O)N2CCCc3c(Cl)cc(Cl)cc32)cc1N1CCNCC1 | 9.10 | – | –
3 | COc1ccc(S(=O)(=O)N2CCCc3cc(Br)ccc32)cc1N1CCNCC1 | 8.50 | – | –
4 | COc1ccc(S(=O)(=O)Nc2cc(Br)cc(Cl)c2Br)cc1N1CCNCC1 | 8.40 | – | –
5 | COc1ccc(S(=O)(=O)Nc2cc(I)ccc2C)cc1N1CCNCC1 | 9.10 | – | –
6 | COc1ccc(S(=O)(=O)Nc2cc([N+](=O)[O-])ccc2C)cc1N1CCNCC1 | 7.70 | – | –
7 | COc1ccc(Cl)cc1NS(=O)(=O)c1ccc(OC)c(N2CCNCC2)c1 | 8.90 | – | –
8 | COc1ccc(S(=O)(=O)Nc2cccc(Br)c2)cc1N1CCNCC1 | 8.90 | – | –
9 | COc1ccc(S(=O)(=O)Nc2ccc(Cl)c(Cl)c2)cc1N1CCNCC1 | 8.60 | – | –
10 | COc1ccc(S(=O)(=O)Nc2cc(Br)cc(F)c2Cl)cc1N1CCNCC1 | 8.50 | – | –
11 | COc1ccc(S(=O)(=O)Nc2cc(Br)cc(Br)c2Br)cc1N1CCNCC1 | 8.60 | – | –
12 | COc1ccc(S(=O)(=O)Nc2ccccc2C(C)C)cc1N1CCNCC1 | 9.00 | 52 mL/min/kg | –
13 | COc1ccc(S(=O)(=O)Nc2cc(Br)cc(Br)c2Cl)cc1N1CCNCC1 | 8.60 | – | –
14 | COc1ccc(S(=O)(=O)Nc2cc(Cl)cc(Cl)c2Br)cc1N1CCNCC1 | 8.50 | – | –
15 | COc1ccc(S(=O)(=O)Nc2ccccc2Br)cc1N1CCNCC1 | 8.80 | 60 mL/min/kg | 0.24
16 | COc1ccc(S(=O)(=O)N2CCc3cc(C)c(C(F)(F)F)cc32)cc1N1CCNCC1 | 8.40 | 73 mL/min/kg | 0.41
17 | COc1ccc(S(=O)(=O)Nc2cc(Br)cc(Br)c2)cc1N1CCNCC1 | 9.30 | – | –

Row | Structure (SMILES) | pKi [1] | clearance [2] | Distribution ratio (Rattus norvegicus)
18 | COc1cc(Cl)c(C)cc1NS(=O)(=O)c1ccc(OC)c(N2CCNCC2)c1 | 8.70 | – | –
19 | COc1ccc(C(F)(F)F)cc1NS(=O)(=O)c1ccc(OC)c(N2CCNCC2)c1 | 8.40 | – | –
20 | COc1ccc(S(=O)(=O)Nc2ccc(I)cc2)cc1N1CCNCC1 | 8.70 | – | –
21 | COc1ccc(S(=O)(=O)N2CCc3cccc(Cl)c3C2)cc1N1CCNCC1 | – | 83 mL/min/kg | –
22 | COc1ccc(S(=O)(=O)Nc2cc(Cl)c(Cl)cc2Cl)cc1N1CCNCC1 | 8.30 | – | –
23 | COc1ccc(S(=O)(=O)N2CCc3cc(I)ccc32)cc1N1CCNCC1 | 8.40 | – | –
24 | COc1ccc(S(=O)(=O)N2CCc3c(Cl)ccc(Cl)c3C2)cc1N1CCNCC1 | – | 76 mL/min/kg | –
25 | COc1ccc(S(=O)(=O)Nc2cc(F)cc(F)c2Cl)cc1N1CCNCC1 | 7.50 | – | –
26 | COc1ccc(S(=O)(=O)Nc2ccc(Cl)cc2C(F)(F)F)cc1N1CCNCC1 | 7.60 | – | –
27 | COc1ccc(S(=O)(=O)Nc2cccc(I)c2)cc1N1CCNCC1 | 9.30 | 58 mL/min/kg | 0.13
28 | COc1ccc(S(=O)(=O)Nc2cc(Cl)cc(Br)c2Cl)cc1N1CCNCC1 | 8.70 | – | –
29 | COc1ccc(S(=O)(=O)Nc2c(F)cc(Br)cc2F)cc1N1CCNCC1 | 6.80 | – | –
30 | COc1ccc(S(=O)(=O)Nc2cc(Br)cc(Br)c2F)cc1N1CCNCC1 | 8.60 | – | –
31 | COc1ccc(S(=O)(=O)Nc2cccc(Cl)c2)cc1N1CCNCC1 | 8.90 | – | –
32 | COc1ccc(S(=O)(=O)Nc2cc(Br)cc(Cl)c2Cl)cc1N1CCNCC1 | 8.40 | – | –
33 | COc1ccc(S(=O)(=O)Nc2ccc(C)cc2Br)cc1N1CCNCC1 | 8.10 | – | –
34 | COc1ccc(S(=O)(=O)N2CCCc3ccc(Br)cc32)cc1N1CCNCC1 | 9.50 | – | –
